What was measured:
[1] = Cytotoxicity against human PC3 cells assessed as reduction in cell viability after 72 hrs by MTT assay; type: functional, cell-based; settings: PC-3, 72 h
Summary of the method: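 Cells grown in MEM with 10% FBS. About 4×10³ cells per well, seeded and held 24 h at 37 °C in 5% CO₂. Compounds added at the indicated final concentrations for 72 h. MTT then given for 4 h at 37 °C and formazan dissolved in DMSO. Absorbance read at 492 nm with 630 nm as reference.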

A549 = assay: Cytotoxicity against human A549 cells assessed as reduction in cell viability after 72 hrs by MTT assay; type: functional, cell-based; settings: A549, 72 h
MCF7 = assay: Cytotoxicity against human MCF7 cells assessed as reduction in cell viability after 72 hrs by MTT assay; type: functional, cell-based; settings: MCF7, 72 h
[2] = molecular target: Hepatocyte growth factor receptor (Homo sapiens, UniProt P08581)
[3] = molecular target: Serine/threonine-protein kinase mTOR (Homo sapiens, UniProt P42345); assay: Inhibition of mTOR (unknown origin) using ULight-4E-BP1 peptide substrate incubated for 1 hr by TR-FRET assay
[4] = molecular target: Phosphatidylinositol 4,5-bisphosphate 3-kinase catalytic subunit alpha isoform (Homo sapiens, UniProt P42336); assay: Inhibition of PI3Kalpha (unknown origin) using phosphatidylinositol as substrate incubated for 60 mins by Kinase-Glo luminescent kinase assay
Sequence of Phosphatidylinositol 4,5-bisphosphate 3-kinase catalytic subunit alpha isoform (P42336 whole entry, canonical isoform): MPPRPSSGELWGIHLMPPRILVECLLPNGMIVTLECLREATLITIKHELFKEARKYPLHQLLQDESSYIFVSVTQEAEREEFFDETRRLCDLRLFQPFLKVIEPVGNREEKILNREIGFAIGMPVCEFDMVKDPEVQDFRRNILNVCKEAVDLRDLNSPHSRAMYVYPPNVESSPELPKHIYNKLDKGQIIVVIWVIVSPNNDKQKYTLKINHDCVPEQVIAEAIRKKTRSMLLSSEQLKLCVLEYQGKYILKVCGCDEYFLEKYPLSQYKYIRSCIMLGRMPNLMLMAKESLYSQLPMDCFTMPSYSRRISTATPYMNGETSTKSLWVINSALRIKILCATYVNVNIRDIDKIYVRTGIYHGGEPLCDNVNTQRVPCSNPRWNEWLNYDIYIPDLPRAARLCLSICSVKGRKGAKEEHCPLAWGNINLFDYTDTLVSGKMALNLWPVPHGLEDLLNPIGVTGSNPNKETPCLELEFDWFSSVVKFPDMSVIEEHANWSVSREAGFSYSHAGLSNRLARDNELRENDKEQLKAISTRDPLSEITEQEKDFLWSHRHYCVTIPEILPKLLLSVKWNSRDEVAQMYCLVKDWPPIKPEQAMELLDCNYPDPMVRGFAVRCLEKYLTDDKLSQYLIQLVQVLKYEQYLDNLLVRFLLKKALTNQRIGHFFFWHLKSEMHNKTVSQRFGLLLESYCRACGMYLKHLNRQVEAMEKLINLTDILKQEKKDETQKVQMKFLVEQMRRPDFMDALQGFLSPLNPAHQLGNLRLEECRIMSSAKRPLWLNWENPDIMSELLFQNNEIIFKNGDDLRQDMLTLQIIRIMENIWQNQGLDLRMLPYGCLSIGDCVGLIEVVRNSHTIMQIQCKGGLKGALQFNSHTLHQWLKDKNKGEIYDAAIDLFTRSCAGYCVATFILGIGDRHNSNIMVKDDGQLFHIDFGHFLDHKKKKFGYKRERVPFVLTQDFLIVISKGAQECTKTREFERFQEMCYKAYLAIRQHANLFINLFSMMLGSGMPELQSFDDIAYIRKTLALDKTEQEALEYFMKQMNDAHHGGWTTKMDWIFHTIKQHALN

Sequence of Hepatocyte growth factor receptor (P08581 whole entry): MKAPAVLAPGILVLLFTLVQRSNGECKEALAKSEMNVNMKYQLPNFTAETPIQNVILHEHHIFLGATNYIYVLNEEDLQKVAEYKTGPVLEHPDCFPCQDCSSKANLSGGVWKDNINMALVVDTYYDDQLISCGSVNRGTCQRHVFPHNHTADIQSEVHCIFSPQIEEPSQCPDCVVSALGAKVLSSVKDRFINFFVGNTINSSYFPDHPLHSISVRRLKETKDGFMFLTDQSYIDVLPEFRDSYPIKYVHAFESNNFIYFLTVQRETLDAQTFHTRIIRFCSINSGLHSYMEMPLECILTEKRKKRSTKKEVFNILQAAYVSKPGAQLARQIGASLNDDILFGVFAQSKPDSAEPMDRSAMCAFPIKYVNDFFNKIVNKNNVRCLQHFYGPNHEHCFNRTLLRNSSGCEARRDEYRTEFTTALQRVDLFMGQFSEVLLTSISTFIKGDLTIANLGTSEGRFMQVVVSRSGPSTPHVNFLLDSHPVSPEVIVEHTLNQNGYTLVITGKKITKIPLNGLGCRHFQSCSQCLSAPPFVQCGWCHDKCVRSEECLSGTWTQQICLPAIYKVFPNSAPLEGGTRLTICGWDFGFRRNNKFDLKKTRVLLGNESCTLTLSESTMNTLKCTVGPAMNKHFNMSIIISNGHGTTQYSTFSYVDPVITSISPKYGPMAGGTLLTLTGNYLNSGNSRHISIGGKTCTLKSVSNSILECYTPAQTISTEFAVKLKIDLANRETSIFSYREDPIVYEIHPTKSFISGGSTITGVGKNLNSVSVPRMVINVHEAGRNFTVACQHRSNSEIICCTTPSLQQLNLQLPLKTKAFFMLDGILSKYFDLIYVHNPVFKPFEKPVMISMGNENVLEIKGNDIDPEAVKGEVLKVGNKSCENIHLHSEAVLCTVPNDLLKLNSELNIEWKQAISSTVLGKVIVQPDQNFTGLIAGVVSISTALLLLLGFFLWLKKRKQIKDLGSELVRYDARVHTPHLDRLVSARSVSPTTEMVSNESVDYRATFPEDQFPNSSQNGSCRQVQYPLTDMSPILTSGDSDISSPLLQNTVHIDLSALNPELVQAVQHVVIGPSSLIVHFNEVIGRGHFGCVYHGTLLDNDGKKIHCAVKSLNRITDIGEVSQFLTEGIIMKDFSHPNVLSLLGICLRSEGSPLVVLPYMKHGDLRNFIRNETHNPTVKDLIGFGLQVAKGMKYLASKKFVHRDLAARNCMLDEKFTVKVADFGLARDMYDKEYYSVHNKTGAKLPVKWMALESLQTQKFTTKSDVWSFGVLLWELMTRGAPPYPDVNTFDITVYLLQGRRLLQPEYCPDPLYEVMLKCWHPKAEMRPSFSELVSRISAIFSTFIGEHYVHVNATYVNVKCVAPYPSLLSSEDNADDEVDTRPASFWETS

IC50 [2] [µM]	IC50 [3] [µM]	IC50 [4] [µM]	Compound	IC50 [1] [µM]	IC50 (A549) [µM]	IC50 (MCF7) [µM]
–	–	–	O=C(Nc1ccccc1)Nc1ccc(-c2nc3c(c(N4CCOCC4)n2)CSCC3)cn1	> 50	1.27	46.6
–	–	–	Cc1ccc(S(=O)(=O)NC(=O)Nc2ccc(-c3nc4c(c(N5CCOCC5)n3)CS(=O)(=O)CC4)cn2)cc1	> 50	42.5	> 50
–	–	–	O=C(Nc1ccc(-c2nc3c(c(N4CCOCC4)n2)CSCC3)cn1)NS(=O)(=O)c1ccc(Cl)cc1	> 50	> 50	> 50
–	–	–	CNC(=O)c1cc(Oc2ccc(NC(=O)Nc3ccc(Cl)c(C(F)(F)F)c3)cc2)ccn1 [SORAFENIB]	8.08	–	–
–	–	–	CS(=O)(=O)N1CCN(Cc2cc3nc(-c4cccc5[nH]ncc45)nc(N4CCOCC4)c3s2)CC1 [PICTILISIB]	0.8	1.2	–
–	–	–	O=C(Nc1ccc(-c2nc3c(c(N4CCOCC4)n2)CSCC3)cc1)NS(=O)(=O)c1ccc(F)cc1	> 50	> 50	> 50
–	–	–	O=C(Nc1ccc(-c2nc3c(c(N4CCOCC4)n2)CSCC3)cn1)NS(=O)(=O)c1cccs1	> 50	46.9	> 50
–	–	–	O=C(Nc1ccc(-c2nc3c(c(N4CCOCC4)n2)CSCC3)cc1)NS(=O)(=O)c1ccc(Cl)cc1	> 50	> 50	> 50
–	–	–	O=C(Nc1ccccc1)N1CCN(c2nc3c(c(N4CCOCC4)n2)CS(=O)(=O)CC3)CC1	> 50	> 50	> 50
> 10	0.94	6.72	O=C(Nc1ccc(F)c(Cl)c1)Nc1ccc(-c2nc3c(c(N4CCOCC4)n2)CS(=O)(=O)CC3)cn1	1.41	0.52	4.82
–	–	–	O=C(Nc1ccc(-c2nc3c(c(N4CCOCC4)n2)CS(=O)(=O)CC3)cc1)NS(=O)(=O)c1ccc(Cl)cc1	> 50	> 50	> 50
–	–	–	O=C(Nc1ccc(-c2nc3c(c(N4CCOCC4)n2)CS(=O)(=O)CC3)cc1)NS(=O)(=O)c1ccc(F)cc1	> 50	> 50	> 50
–	–	–	O=C(Nc1ccc(-c2nc3c(c(N4CCOCC4)n2)CS(=O)(=O)CC3)cn1)NS(=O)(=O)c1ccc(F)cc1F	> 50	22.7	19.7
> 10	6.26	> 10	O=C(Nc1ccc(Cl)c(C(F)(F)F)c1)N1CCN(c2nc3c(c(N4CCOCC4)n2)CSCC3)CC1	26.7	3.83	5.8
> 10	0.86	0.69	O=C(Nc1ccc(F)c(Cl)c1)Nc1ccc(-c2nc3c(c(N4CCOCC4)n2)CSCC3)cn1	20.5	6.07	11.5
–	–	–	O=C(Nc1ccc(Br)cc1)N1CCN(c2nc3c(c(N4CCOCC4)n2)CS(=O)(=O)CC3)CC1	> 50	19	45.6
–	–	–	O=C(Nc1ccc(Cl)c(C(F)(F)F)c1)Nc1ccc(-c2nc3c(c(N4CCOCC4)n2)CS(=O)(=O)CC3)cn1	32.2	> 50	4.67
–	–	–	O=C(Nc1ccc(-c2nc3c(c(N4CCOCC4)n2)CS(=O)(=O)CC3)cn1)NS(=O)(=O)c1ccc(Cl)cc1	> 50	> 50	> 50
–	–	–	O=C(Nc1ccc(Br)cc1)N1CCN(c2nc3c(c(N4CCOCC4)n2)CSCC3)CC1	> 50	39.9	4.68
–	–	–	O=C(Nc1ccccc1)N1CCN(c2nc3c(c(N4CCOCC4)n2)CSCC3)CC1	> 50	> 50	> 50
> 10	9.43	4.23	O=C(Nc1ccc(Cl)c(C(F)(F)F)c1)N1CCN(c2nc3c(c(N4CCOCC4)n2)CS(=O)(=O)CC3)CC1	28.7	6.13	5.94
–	–	–	O=C(Nc1ccc(-c2nc3c(c(N4CCOCC4)n2)CSCC3)cn1)NS(=O)(=O)c1ccc(F)cc1	> 50	36.2	> 50

— ChEMBL document CHEMBL3792291, “Design, synthesis, biological evaluation and docking studies of novel 2-substituted-4-morpholino-7,8-dihydro-5H-thiopyrano[4,3-d]pyrimidine derivatives as dual PI3Kα/mTOR inhibitors” (Eur J Med Chem, 2016)
